Data taken from ChEMBL document CHEMBL2311488 (Bioorg Med Chem Lett, 2013).
In brackets after ≈: the same amount, converted by molar mass.

Columns and labels:
[1] = target: T1, Neuropeptide Y receptor type 5 (Mus musculus, UniProt O70342); test: Displacement of [125I]PYY from mouse NPY-Y5 receptor
T1 sequence (O70342 whole entry): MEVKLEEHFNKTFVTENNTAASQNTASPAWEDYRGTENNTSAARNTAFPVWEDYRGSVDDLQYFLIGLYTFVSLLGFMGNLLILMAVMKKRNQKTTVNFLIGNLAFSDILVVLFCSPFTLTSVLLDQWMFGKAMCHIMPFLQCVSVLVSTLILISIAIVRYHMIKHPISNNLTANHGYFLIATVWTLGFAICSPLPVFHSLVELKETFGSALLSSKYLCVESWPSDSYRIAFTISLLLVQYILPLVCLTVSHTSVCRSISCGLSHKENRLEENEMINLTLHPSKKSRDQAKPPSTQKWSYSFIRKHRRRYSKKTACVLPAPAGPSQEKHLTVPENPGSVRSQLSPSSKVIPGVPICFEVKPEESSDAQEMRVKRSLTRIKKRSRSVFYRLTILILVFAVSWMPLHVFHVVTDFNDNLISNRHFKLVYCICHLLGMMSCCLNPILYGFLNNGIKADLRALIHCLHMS

in vitro = conditions: human, liver microsomes
Rattus norvegicus = organism: Rattus norvegicus; test: in vitro; conditions: liver microsomes
physchem = conditions: pH 6.8
Mus musculus [2] = test: Toxicity in mouse assessed as appearance of abnormal behavior at 6.25 to 25 mg/kg, po bid measured for 21 days; type: organism-based; parameters: dose 6.25-25 mg/kg, route oral; conditions: in vivo, 504 h
Summary of the method: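 Diet-induced obese mice were given compound orally for 21 days and watched for abnormal behavior during dosing.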

Mus musculus [3] = test: Antiobesity activity against DIO mouse assessed as reduction of body weight administered as po bid measured for 21 days; type: functional, organism-based
Summary of the method: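 Diet-induced obese mice were dosed orally for 21 days, with body weight gain compared against a control group (n = 7).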

[4] = Drug uptake in mouse CSF at 0.5 mg/kg, iv at 30 mins; type: ADME, organism-based, Cerebrospinal fluid; parameters: dose 0.5 mg/kg, route intravenous; conditions: read-out: Drug uptake
Summary of the method: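 CSF drug concentration was measured 30 min after a 0.5 mg/kg intravenous dose.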

Mus musculus [5] = test: Antiobesity activity in DIO mouse assessed as reduction of [cPP1to7, NPY19 to 23, Ala31, Aib32, Gln42]-induced food intake at 12.5 mg/kg, po administered 1 hr prior to [cPP1to7, NPY19 to 23, Ala31, Aib32, Gln42] induction measured after 2 hrs relative to vehicle-treated control; type: functional; parameters: scale not given: the % may be the effect or the level left
Summary of the method: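 Mice received oral compound at 12.5 mg/kg 1 h before treatment with a Y5-selective agonist peptide. Food intake was then compared with the increase the agonist induces.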

SMILES	IC50 [1]	remaining at 0.5 h (in vitro)	remaining at 0.5 h (Rattus norvegicus)	solubility kinetic (physchem)	Activity (Mus musculus [2])	Activity (Mus musculus [3])	concentration at 0.5 h [4]	Activity (Mus musculus [5])
CCS(=O)(=O)c1ccc2[nH]c(C3(c4ccc(-c5ccccc5)cc4)CC3)nc2c1	608 nM	88.5%	81.3%	0.5 µM (≈ 0.201 µg/mL)				
CCS(=O)(=O)c1ccc2[nH]c(C(=O)c3ccc(-c4ccccc4)cc3)nc2c1	2.61 nM	> 99.9%	> 99.9%	0.3 µM (≈ 0.117 µg/mL)				
CCS(=O)(=O)c1ccc2[nH]c(O[C@H]3CC[C@H](c4ccccc4)CC3)nc2c1	3.75 nM	> 99.9%	93.8%	6.1 µM (≈ 2.35 µg/mL)				
CCS(=O)(=O)c1ccc2nc(OCc3cccc(Cl)c3)[nH]c2c1	80.4 nM	88.5%	37.9%	49.9 µM (≈ 17.5 µg/mL)				
CCS(=O)(=O)c1ccc2[nH]c(Oc3ccc(-c4ccccn4)cc3)nc2c1	4.07 nM			> 50 µM				
CCS(=O)(=O)c1ccc2[nH]c(Oc3cccc(-c4ccccc4)c3)nc2c1	9.55 nM	29.1%	77.3%	4.2 µM (≈ 1.59 µg/mL)				
CCS(=O)(=O)c1ccc2nc(Oc3ccc(-c4ccccc4)cn3)[nH]c2c1	96.4 nM	89.2%	> 99.9%	45.2 µM (≈ 17.2 µg/mL)				
CCS(=O)(=O)c1ccc2[nH]c(Oc3ccc(OC(F)(F)F)cc3)nc2c1	22.4 nM	92.8%	91.6%	> 50 µM				
CCS(=O)(=O)c1ccc2nc(Oc3cccc(OC(F)(F)F)c3)[nH]c2c1	7.11 nM	97.1%	86.2%	> 50 µM				
CCS(=O)(=O)c1ccc2[nH]c(Oc3cccc(C(F)(F)F)c3)nc2c1	41.2 nM	> 99.9%	88.4%	> 50 µM				
CCS(=O)(=O)c1ccc2[nH]c(Oc3ccc(-c4ccccc4)cc3)nc2c1	2.82 nM	> 99.9%	> 99.9%	2.5 µM (≈ 0.946 µg/mL)				
CCS(=O)(=O)c1ccc2nc(C(F)(F)c3ccc(-c4ccccc4)cc3)[nH]c2c1	48.6 nM	0.1%	78.3%	0.3 µM (≈ 0.124 µg/mL)				
CCS(=O)(=O)c1ccc2nc(Cc3ccc(-c4ccccc4)cc3)[nH]c2c1	112 nM	87.6%	74.3%	3 µM (≈ 1.13 µg/mL)				
CCS(=O)(=O)c1ccc2nc(Oc3ccc(C(F)(F)F)cc3)[nH]c2c1	98.1 nM	95.2%	86.9%	> 50 µM				
CCS(=O)(=O)c1ccc2[nH]c(Oc3ccc(-c4ccccc4)nc3)nc2c1	2.92 nM	98.6%	> 99.9%	39.7 µM (≈ 15.1 µg/mL)	Non-toxic	Dose-dependent effect	2.9 ng/mL	50.8%
CCS(=O)(=O)c1ccc2[nH]c(SCc3cccc(Cl)c3)nc2c1	12.1 nM	63.7%	0.13%	27.5 µM (≈ 10.1 µg/mL)				
CCS(=O)(=O)c1ccc2nc(OCCc3ccccc3)[nH]c2c1	25 nM	88.1%	37.6%	> 50 µM				
CCS(=O)(=O)c1ccc2[nH]c(Oc3ccccc3C(F)(F)F)nc2c1	3190 nM			> 50 µM				
CCS(=O)(=O)c1ccc2nc(OCC(F)(F)c3ccccc3)[nH]c2c1	4.39 nM	97.9%	83.8%	> 50 µM			1.7 ng/mL	
